Values joined by “and” are separate entries in the source; they are usually repeats but may differ in a detail not shown here. Identical values can stand only once. A value given as a limit tells only on which side of the number the result lay.

We go through 27 compounds from ChEMBL document CHEMBL1126776, “Antihyperglycemic activity of novel naphthalenyl 3H-1,2,3,5-oxathiadiazole 2-oxides” (1993).

Assay [1] relates to Mus musculus. The assay is described as follows: Percentage change in plasma glucose after 4 days of treatment in db/db mouse at 20 mg/kg (po) in a postprandial assay. In kind it is functional. The procedure, abridged:
(§1)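 Male db/db (C57BL/KsJ) mice; postprandial assay after 4 days of oral dosing. Result is % change in plasma glucose relative to the vehicle-treated group. Values are mean ± SE with 4–6 mice per group; p < 0.05 flagged.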

In assay [2] the test system is Mus musculus. The assay is described as follows: Percentage change in plasma glucose after 4 days of treatment in db/db mouse at 1 mg/kg (po) in a postprandial assay. In kind it is functional. The procedure, abridged:
as §1

Assay [3] concerns Mus musculus. Briefly: Percentage change in plasma glucose after 4 days of treatment in db/db mouse at 100 mg/kg (po) in a postprandial assay. In kind it is functional. In outline:
as §1

In assay [4] the test system is Mus musculus. Briefly: Percentage change in plasma glucose after 4 days of treatment in db/db mouse at 5 mg/kg (po) in a postprandial assay. In kind it is functional. The procedure, abridged: as §1
The subject of assay [5] is Mus musculus. Briefly: Plasma glucose after treatment in obese ob/ob mice at 20 mg/kg (po). In kind it is functional. In outline:
(§2)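 Female obese ob/ob (C57BL/6J) mice, 3-5 months old, fed ad libitum. Oral gavage once daily for 10 days, vehicle 0.2 mL 2% Tween 80/saline (w/v). Decapitated 4 h after the last dose; blood assayed for glucose. Mean ± SEM; p < 0.05 versus vehicle.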

In assay [6] the test system is Mus musculus. Briefly: Plasma glucose after treatment in obese ob/ob mice at 5 mg/kg (po). The assay is classed as functional. The procedure, abridged: as §2
For assay [7], the system named is Rattus norvegicus. Briefly: Volume of urine collected after treatment in nondiabetic rats at the dose of 25 mg/kg. The assay is classed as functional. The procedure, abridged: (§3)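 Male Sprague-Dawley rats (nondiabetic), dosed daily by mouth for 11 days. Urine collected over 24 h and assayed for glucose; urine volume, water intake and food intake also measured. Values are mean ± SE, n = 6 per group.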

The subject of assay [8] is Rattus norvegicus. Briefly: Volume of urine collected after treatment in nondiabetic rats at the dose of 5 mg/kg. In kind it is functional. In outline:
as §3

The subject of assay [9] is Rattus norvegicus. The assay is described as follows: Change in plasma glucose levels of streptozocin-diabetic rats wtih type I diabetes at dose of 25 mg/kg, po. In kind it is functional. In outline: (§4)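 Male Sprague-Dawley rats made diabetic with streptozocin (100 mg/kg, ip). Drug or vehicle given orally once daily for 3 weeks. Tail-tip blood taken 90 min after the last dose and assayed for plasma glucose. Mean ± SE, n = 9-12 per group.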

Assay [10] has as its system Rattus norvegicus. Briefly: Change in plasma glucose levels of streptozocin-diabetic rats wtih type I diabetes at dose of 5 mg/kg, po. The assay is classed as functional. The procedure, abridged: as §4
The test system of assay [11] is Rattus norvegicus. Briefly: Change in urinary glucose excretion of nondiabetic rats at the dose of 25 mg/kg. In kind it is functional, Urine.
Assay [12] concerns Rattus norvegicus. Briefly: Plasma glucose levels of nondiabetic rats after 0 hour of drug administration (25 mg/Kg, po). The assay is classed as functional. In outline:
(§5)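 Single oral dose to male Sprague-Dawley nondiabetic rats. Tail-tip blood sampled before dosing and at 1, 2 and 4 h after dosing for plasma glucose. Mean ± SE, n = 5 per group; compared with the respective vehicle group.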

The test system of assay [13] is Rattus norvegicus. The assay is described as follows: Plasma glucose levels of nondiabetic rats after 1 hour of drug administration (25 mg/Kg, po). The assay is classed as functional. The procedure, abridged:
as §5

Assay [14] concerns Rattus norvegicus. The assay is described as follows: Plasma glucose levels of nondiabetic rats after 2 hour of drug administration (25 mg/Kg, po). The assay is classed as functional. The procedure, abridged:
as §5

The subject of assay [15] is Rattus norvegicus. The assay is described as follows: Plasma glucose levels of nondiabetic rats after 4 hour of drug administration (25 mg/Kg, po). In kind it is functional. In outline: as §5
The test system of assay [16] is Rattus norvegicus. Briefly: Amount of food consumed by the rat at a dose of 10 mg/kg. In kind it is functional. In outline: as §3
In assay [17] the test system is Rattus norvegicus. Briefly: Amount of food consumed by the rat at a dose of 25 mg/kg. The assay is classed as functional. The procedure, abridged:
as §3

For assay [18], the system named is Rattus norvegicus. Briefly: Amount of food consumed by the rat at a dose of 5 mg/kg. The assay is classed as functional. In outline: as §3
The test system of assay [19] is Rattus norvegicus. Briefly: Volume of water consumed by the rat at a dose of 10 mg/kg. The assay is classed as functional. The procedure, abridged:
as §3

For assay [20], the system named is Rattus norvegicus. The assay is described as follows: Volume of water consumed by the rat at a dose of 25 mg/kg. In kind it is functional. In outline: as §3
Assay [21] deals with Rattus norvegicus. The assay is described as follows: Volume of water consumed by the rat at a dose of 5 mg/kg. In kind it is functional. In outline: as §3
Assay [22] deals with Rattus norvegicus. Briefly: Volume of urine collected after treatment in nondiabetic rats at the dose of 10 mg/kg. The assay is classed as functional. The procedure, abridged: as §3
Assay [23] relates to Mus musculus. Briefly: Percentage change in plasma glucose after 4 days of treatment in db/db mouse at 5 mg/kg (po) in a postprandial assay.
Setting [24] is: dose 5 mg/kg, in the assay text read “5 mg/kg” for “100 mg/kg”.

Regarding `COc1ccc2cc(CC3=NOS(=O)N3)ccc2c1` (centres undefined), in assay [1], the Change is given as under -15%.

Regarding `O=S1NC(COc2ccc3ccccc3c2)=NO1` (centres undefined), in assay [1], the Change was under -15%.

Take `O=S1NC(Cc2ccc3ccccc3c2Cl)=NO1` (centres undefined): the figures for the Change in assay [2] and in [3] (setting [24]) were under -15% and -27%, respectively.

For the compound `C=Cc1cccc2cc(CC3=NOS(=O)N3)ccc12` (centres undefined), the Change in assay [4] is given as -17%.

For `COC(CC1=NOS(=O)N1)c1ccc2ccccc2c1` (centres undefined), the Change in assay [1] was under -15%.

Regarding `O=S1NC(Cc2ccc3ccc(Br)cc3c2)=NO1` (centres undefined), the Change in assay [4] is given as under -15%.

`COc1c(CC2=NOS(=O)N2)cc(Cl)c2ccccc12` (centres undefined): the Change in assay [2] was -17%; in [4], -31%.

With `O=S1NC(Cc2ccc3cccc(Cl)c3c2)=NO1` (centres undefined), the Change in assay [2] is under -15%; in [3] (setting [24]), -55%.

Consider `N#Cc1cccc2ccc(CC3=NOS(=O)N3)cc12` (centres undefined), for which the Change in assay [2] and in assay [4] was under -15% throughout.

Take `O=S1NC(Cc2cc3ccccc3cc2C(F)(F)F)=NO1` (centres undefined): the Change in [2] is recorded as under -15%; in assay [3] (setting [24]), -30%.

Take `O=S1NC(c2ccc3ccccc3c2)=NO1` (centres undefined): in [1], the Change was under -15%.

As to `O=S1NC(Cc2ccc3c(Cl)cccc3c2)=NO1` (centres undefined), the Glucose level in assay [5] is 199 mg/dL; in assay [6], 223 mg/dL; in [9] it was 255 mg/dL; in assay [10], 329 mg/dL; in assay [11], 5.7 g dl-1 and 2.1 g day-1; in [12], 111 mg/dL. Also, the Glucose level is 120 mg/dL in assay [13], 122 mg/dL in assay [14] and 118 mg/dL in assay [15]. Besides, the Change in assay [3] (dose 100 mg/kg) was -44% and -21%. The results for the urine volume in [7], in assay [8] and in [22] were 37 mL/day, 29 mL/day and 23 mL/day, respectively. The Consumption was determined as 25 g/day in [16]; 25 g/day in assay [17]; 25 g/day in assay [18]; 45 mL/day in assay [19]; 59 mL/day in assay [20]; 49 mL/day in assay [21].

As for `COc1c(CC2=NOS(=O)N2)ccc2ccccc12` (centres undefined), the Change in [2] was under -15%; in assay [4], -43%.

For the compound `CC(C1=NOS(=O)N1)c1ccc2ccccc2c1` (centres undefined), the Change in assay [1] is -49%.

For `O=S1NC(Cc2ccc3c(Br)cccc3c2)=NO1` (centres undefined), the Change in assay [3] (dose 100 mg/kg) was -47% and -35%.

With `O=S1NC(Cc2ccc3cc(F)ccc3c2Br)=NO1` (centres undefined), the Change in assay [4] is listed as -16%.

Take `COc1ccc(Br)c2cc(CC3=NOS(=O)N3)ccc12` (centres undefined): in assay [2], the Change is under -15%.

Regarding `O=S1NC(CCCc2ccc3ccccc3c2)=NO1` (centres undefined), the Change in assay [1] was under -15%.

For the compound `CC(CC1=NOS(=O)N1)c1ccc2ccccc2c1` (centres undefined), the Change in assay [1] is -27%.

In the case of `O=S1NC(Cc2ccc3cc(F)ccc3c2Cl)=NO1` (centres undefined), in [23], the Change is listed as under -15%.

Take `C#Cc1cccc2cc(CC3=NOS(=O)N3)ccc12` (centres undefined): the Change in [2] is on record as -19%; in assay [3] (setting [24]), -45%.

For the compound `O=S1NC(CCCCc2ccc3ccccc3c2)=NO1` (centres undefined), the Change in assay [3] (dose 100 mg/kg) is reported as -28%.

With `CSc1cccc2cc(CC3=NOS(=O)N3)ccc12` (centres undefined), the Change in [4] is recorded as under -15%.

Consider `O=S1NC(Cc2ccc3cccc(Br)c3c2)=NO1` (centres undefined), for which the Change in assay [3] (dose 100 mg/kg) was -59% and -48%.

On to `O=S1NC(Cc2cc(Br)c3ccccc3c2)=NO1` (centres undefined), for which the Change was under -15% in assay [2] and -21% in assay [4].

On to `Cc1cccc2cc(CC3=NOS(=O)N3)ccc12` (centres undefined), for which the Change in assay [2] is under -15%; in assay [3] (setting [24]) it was -37%.

Regarding `Cc1ccc2ccc(CC3=NOS(=O)N3)cc2c1` (centres undefined), the Change in assay [1] is -36%.
